Assay results as given in ChEMBL document CHEMBL1148460, “Interaction of cycloSal-pronucleotides with cholinesterases from different origins. A structure-activity relationship” (J Med Chem, 2004).

Experiments:
[1] = target: Acetylcholinesterase (Electrophorus electricus, UniProt O42275); experiment: Inhibitory activity towards Electrophorus electricus acetylcholinesterase
[2] = target: Cholinesterase (Homo sapiens, UniProt P06276); experiment: Inhibitory activity towards human butyrylcholinesterase
Method in brief: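 Modified Rappaport assay following acetylcholine chloride hydrolysis to acetic acid, with m-nitrophenol indicator in phosphate buffer at pH 7.8 and NaCl. The compound is added in DMSO, and the reaction is started with serum (human, mouse or calf). A420 is read at 25 °C at 0 and 5 min. Final inhibitor is 0.1, 0.5, 1, 5, 10, 30 and 50 µM. IC50 is interpolated from ΔE plots in the pseudolinear region.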

[3] = system: L1210; experiment: Antitumor activity tested in L1210 cells; assay type: functional, cell-based; conditions: Mus musculus
[4] = system: Human gammaherpesvirus 4; experiment: Anti-EBV activity blocking EBV-DNA synthesis; assay type: functional, organism-based
[5] = system: CCRF-CEM; experiment: Anti-HIV-2 activity tested in human lymphocytic CEM cells; assay type: functional, cell-based
[6] = system: CCRF-CEM; experiment: Anti-HIV-1 activity tested in human lymphocytic CEM cells; assay type: functional, cell-based
[7] = Half-life was determined; assay type: ADME; conditions: human
[8] = system: Vero; experiment: Anti-HSV-1 activity tested in Vero cells; assay type: functional, cell-based; conditions: Chlorocebus sabaeus

Cholinesterase, sequence (P06276 whole entry): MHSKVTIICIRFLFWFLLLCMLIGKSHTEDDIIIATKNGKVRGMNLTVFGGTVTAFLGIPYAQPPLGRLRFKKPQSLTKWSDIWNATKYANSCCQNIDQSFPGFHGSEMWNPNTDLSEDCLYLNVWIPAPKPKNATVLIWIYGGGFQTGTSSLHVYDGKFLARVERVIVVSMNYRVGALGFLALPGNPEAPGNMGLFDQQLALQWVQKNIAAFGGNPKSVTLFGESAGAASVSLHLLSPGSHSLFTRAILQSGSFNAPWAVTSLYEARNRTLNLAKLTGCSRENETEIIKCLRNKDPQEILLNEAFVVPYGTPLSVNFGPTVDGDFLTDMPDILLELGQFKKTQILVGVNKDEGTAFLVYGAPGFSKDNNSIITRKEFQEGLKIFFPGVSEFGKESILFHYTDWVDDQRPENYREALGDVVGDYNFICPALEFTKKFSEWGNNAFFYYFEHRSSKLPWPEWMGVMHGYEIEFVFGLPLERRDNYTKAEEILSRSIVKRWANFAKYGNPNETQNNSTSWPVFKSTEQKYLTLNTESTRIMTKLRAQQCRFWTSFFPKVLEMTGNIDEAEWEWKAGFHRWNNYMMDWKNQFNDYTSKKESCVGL
Acetylcholinesterase, sequence (O42275 whole entry): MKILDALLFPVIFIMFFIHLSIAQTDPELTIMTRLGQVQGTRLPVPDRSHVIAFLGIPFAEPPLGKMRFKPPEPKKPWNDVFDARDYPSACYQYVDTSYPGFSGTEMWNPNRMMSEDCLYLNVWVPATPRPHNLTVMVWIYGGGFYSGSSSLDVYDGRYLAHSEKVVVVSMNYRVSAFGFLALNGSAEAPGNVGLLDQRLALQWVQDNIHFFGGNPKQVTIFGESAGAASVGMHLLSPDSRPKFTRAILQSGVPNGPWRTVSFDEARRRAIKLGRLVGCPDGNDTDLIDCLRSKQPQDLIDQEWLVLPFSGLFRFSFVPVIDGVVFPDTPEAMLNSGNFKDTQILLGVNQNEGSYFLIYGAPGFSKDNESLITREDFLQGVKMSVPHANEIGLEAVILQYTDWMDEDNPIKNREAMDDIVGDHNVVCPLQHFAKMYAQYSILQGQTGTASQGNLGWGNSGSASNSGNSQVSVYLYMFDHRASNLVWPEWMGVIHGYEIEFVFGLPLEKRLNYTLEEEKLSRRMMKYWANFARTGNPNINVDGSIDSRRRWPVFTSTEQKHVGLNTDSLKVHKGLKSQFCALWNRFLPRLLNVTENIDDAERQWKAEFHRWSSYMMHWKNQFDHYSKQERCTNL

| SMILES | IC50 [1] | IC50 [2] | EC50 [8] | also measured |
| --- | --- | --- | --- | --- |
| Cc1cccc2c1O[P@](=O)(OC[C@H]1OC(n3cc(F)c(=O)[nH]c3=O)C[C@@H]1O)OC2 (single isomer, unassigned) | > 50 µM | > 50 µM |  | EC50 [3]: 0.044 µM |
| Cc1cccc2c1OP(=O)(OC[C@H]1O[C@@H](N3CC(/C=C/Br)C(=O)NC3=O)C[C@@H]1O)OC2 (stereo partly drawn) | > 50 µM | > 50 µM |  | EC50 [4]: 4.1 µM |
| Cc1cn(C2C=CC(COP3(=O)OCc4cccc(CCC(=O)OC(C)(C)C)c4O3)O2)c(=O)[nH]c1=O (stereo not drawn) | > 50 µM | 3.4 µM |  | EC50 [5]: 0.33 µM |
| Cc1cccc2c1OP(=O)(OC[C@H]1O[C@@H](n3cc(F)c(=O)[nH]c3=O)C[C@@H]1O)OC2 (stereo partly drawn) | > 50 µM | > 50 µM |  | IC50 [3]: 0.04 µM |
| Cc1cccc2c1O[P@@](=O)(OC[C@@H](CO)OCn1cnc3c(O)nc(N)nc31)OC2 | > 50 µM | > 50 µM |  | EC50 [4]: 3.29 µM |
| Cc1cn(C2C=CC(COP3(=O)OCc4c(F)c(C(C)(C)C)cc(C(C)(C)C)c4O3)O2)c(=O)[nH]c1=O (stereo not drawn) | > 50 µM | 48 µM |  | EC50 [6]: 0.16 µM; half-life [7]: 6.2 h |
| Cc1cccc2c1OP(=O)(OCC(CO)CCn1cnc3c(O)nc(N)nc31)OC2 (stereo not drawn) | > 50 µM | > 50 µM | 17.7 µM |  |
| Cc1cccc2c1OP(=O)(OCCOCn1cnc3c(O)nc(N)nc31)OC2 (stereo not drawn) | > 50 µM | > 50 µM | 0.15 µM |  |
| Cc1cccc2c1OP(=O)(OC[C@H](CO)OCn1cnc3c(O)nc(N)nc31)OC2 (stereo partly drawn) | > 50 µM | > 50 µM | 3.3 µM |  |
